Where two headings read alike, the source gives them in different places.
Experiments:
FS6 = assay: spectrophotometric kinetics, Lineweaver-Burk; assay type: biochemical, metagenome; settings: pH 5.5, 25 °C, HAM poly-buffer
Method in brief: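 Purified metagenome-derived acid phosphatase (imidazole-gradient eluted, dialysed into MES/HEPES/acetate buffer with 150 mM NaCl) at 0.1-1 µM in 0.1 mL HAM poly-buffer (40 mM HEPES, 40 mM acetic acid, 40 mM MES). […] at 0 to 0.22 mM; hydrolysis followed spectrophotometrically. Vmax and Km derived from Michaelis–Menten analysis and Lineweaver–Burk double-reciprocal plots.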

[1] = molecular target: FS6 acid phosphatase (class C acid phosphatase, histidine-tagged recombinant FS6); assay: AUC

O=[N+]([O-])c1ccc(OP(=O)(O)O)cc1 [p-nitrophenyl phosphate]
Km (FS6; read-out: pNPP / Km): 40 ± 10 µM

Nc1ncnc2c1ncn2[C@@H]1O[C@H](COP(=O)(O)O)[C@@H](O)[C@H]1O [adenosine 5'-monophosphate]
Km (FS6; read-out: AMP-5’ / Km): 180 ± 70 µM

Nc1nc2c(ncn2[C@@H]2O[C@H](COP(=O)(O)O)[C@@H](O)[C@H]2O)c(=O)[nH]1 [guanosine 5'-monophosphate]
Km (FS6; read-out: GMP-5’ / Km): 220 ± 20 µM

O=c1ccn([C@@H]2O[C@H](COP(=O)(O)O)[C@@H](O)[C@H]2O)c(=O)[nH]1 [uridine 5'-monophosphate]
Km (FS6; read-out: UMP-5’ / Km): 180 ± 130 µM

FS6 acid phosphatase (class C acid phosphatase, histidine-tagged recombinant FS6) (enzyme)
stoichiometry N [1]: 10

From publication PMC11001196 (Microbial Biotechnology, 2024)
